The target of data set [1] is T1, Tubulin (Homo sapiens) (UniProt P68371+Q9H4B7+P0DPH7+P68366+Q13509+Q71U36+P04350+Q3ZCM7+P07437+P68363+Q9BQE3+Q6PEY2+Q13885+Q9BVA1+Q9BUF5). Kind of data set: Inhibition of [3H]colchicine binding to tubulin (unknown origin) at 5 uM relative to control. It is filed as protein-complex assay.
Data set [2] has as its target T1, Tubulin (Homo sapiens). Nature of the data set: Inhibition of [3H]colchicine binding to tubulin (unknown origin) at 0.5 uM relative to control. The format is protein-complex assay.
A further data set deals with Tubulin. Kind of data set: Inhibition of tubulin assembly (unknown origin). The format is protein-complex assay, Homo sapiens.
The subject of a further data set is MCF7. Kind of data set: Antitumor activity against human MCF7 cells expressing TUBB3 xenografted in athymic mouse assessed as reduction in tumor growth at 30 mg/kg administered twice in a week. The format is functional, organism-based. Put shortly:
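βIII-tubulin-overexpressing MCF-7 cells in Matrigel implanted into mammary fat pad #4 of 8-week-old female athymic mice. […] Tumor volumes measured over time and analysed by two-way repeated-measures ANOVA. Body weight change at day 41 analysed by one-way ANOVA. n = 7 control, 8 per treated group.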
(In general: A xenograft is tissue or cells of one species grown in another, often human tumour cells in immunodeficient mice.)

Data set [3] in a line: Toxicity in athymic mouse xenografted with human MCF7 cells expressing TUBB3 assessed as effect on body weight at 30 mg/kg administered twice in a week. The format is organism-based. The note with it: in vivo. Put shortly: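 MCF-7 TUBB3 cells (10^7 in 100 uL Matrigel) implanted into mammary fat pad #4 of 8-week-old female athymic mice. Dosing was 30 mg/kg twice weekly. Body weight was expressed as percent change at day 41 versus starting weight and analysed by one-way ANOVA, n = 8.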

The subject of the next data set is SR. Nature of the data set: Growth inhibition of human SR cells incubated for 48 hrs by sulforhodamine B assay. The format is functional.
The test system of a further data set is HOP-62. Kind of data set: Growth inhibition of human HOP-62 cells incubated for 48 hrs by sulforhodamine B assay. The format is functional. In general terms: The SRB assay estimates cell density from bound dye.
The next data set concerns HCC 2998. Nature of the data set: Growth inhibition of human HCC 2998 cells incubated for 48 hrs by sulforhodamine B assay. The format is functional.
For another data set, the system named is HCT-116. Kind of data set: Growth inhibition of human HCT-116 cells incubated for 48 hrs by sulforhodamine B assay. The format is functional.
A further data set deals with KM12. Kind of data set: Growth inhibition of human KM12 cells incubated for 48 hrs by sulforhodamine B assay. The format is functional.
The test system of another data set is SW-620. Nature of the data set: Growth inhibition of human SW-620 cells incubated for 48 hrs by sulforhodamine B assay. It is filed as functional.
A further data set relates to SNB-75. Nature of the data set: Growth inhibition of human SNB-75 cells incubated for 48 hrs by sulforhodamine B assay. The format is functional.
The next data set relates to U-251. Kind of data set: Growth inhibition of human U-251 cells incubated for 48 hrs by sulforhodamine B assay. It is filed as functional.
In a further data set the test system is Malme-3M. Kind of data set: Growth inhibition of human Malme-3M cells incubated for 48 hrs by sulforhodamine B assay. It is filed as functional.
The next data set deals with SK-MEL-5. Kind of data set: Growth inhibition of human SK-MEL-5 cells incubated for 48 hrs by sulforhodamine B assay. The format is functional.
In a further data set the test system is IGROV-1. Nature of the data set: Growth inhibition of human IGROV-1 cells incubated for 48 hrs by sulforhodamine B assay. It is filed as functional.
Another data set concerns OVCAR-3. Kind of data set: Growth inhibition of human OVCAR-3 cells incubated for 48 hrs by sulforhodamine B assay. It is filed as functional.
The subject of another data set is OVCAR-8. Nature of the data set: Growth inhibition of human OVCAR-8 cells incubated for 48 hrs by sulforhodamine B assay. It is filed as functional.
Another data set has as its system NCI/ADR-RES. Kind of data set: Growth inhibition of human NCI/ADR-RES cells incubated for 48 hrs by sulforhodamine B assay. It is filed as functional.
The subject of the next data set is DU-145. Kind of data set: Growth inhibition of human DU-145 cells incubated for 48 hrs by sulforhodamine B assay. It is filed as functional.
Another data set has as its system Hs-578T. Kind of data set: Growth inhibition of human HS-578T cells incubated for 48 hrs by sulforhodamine B assay. It is filed as functional.

Calls of active or inactive are those of the source. No cut-off for these calls is given here.

In general, inhibition refers to how much of the control response was suppressed. A lower inhibition goes with a weak effect. As a reminder, the IC50 is the concentration needed to halve the response being measured. Lower therefore signals higher potency. The GI50 is the concentration giving 50% growth inhibition. Read a high GI50 as less potent growth inhibition.

Turning to `COc1ccc(N(C)c2nc(Cl)nc3cnn(C)c23)cc1`, the results for the inhibition at Tubulin (Homo sapiens) [1] and at Tubulin (Homo sapiens) [2] were 94% and 68%, respectively. On Tubulin, this compound displayed an IC50 of 450 nM. In addition, the TGI result with MCF7 was “Active”. For the same compound, the Activity entry in [3] is given as “Non-Toxic”. Also, the GI50 in the data set on SR was determined as 9.64 nM; in the data set with HOP-62, 15.4 nM; in the data set with HCC 2998 it was 23.6 nM; with HCT-116, 9.07 nM; in the data set on KM12, 10.8 nM; with SW-620, 6.67 nM. Moreover, the GI50 came out at 10.8 nM in the data set on SNB-75; 7.97 nM with U-251; 12.1 nM with Malme-3M; 14.6 nM with SK-MEL-5; 13.3 nM with IGROV-1; 6.37 nM with OVCAR-3. In addition, the 50% growth inhibitory concentration (GI50) with OVCAR-8 was determined as 14.7 nM; in the data set with NCI/ADR-RES, 8.24 nM; in the data set with DU-145, 8.89 nM; in the data set on Hs-578T, 11.2 nM.

The values are drawn from ChEMBL document CHEMBL4813982, “Novel pyrazolo[4,3-d]pyrimidine microtubule targeting agents (MTAs): Synthesis, structure-activity relationship, in vitro and in vivo evaluation as antitumor agents” (Bioorg Med Chem Lett, 2021).
